Compound activity from PubChem.
EBI2 antag: blocks human EBI2 receptor beta-arrestin signaling | inhibition, % at 5 µM | EBI2 beta-arrestin recruitment, luminescence, 7a,25-OHC stimulated | 360,000 compounds, 0.81% hits | P32249; in the data active means inhibition above about 38%;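 further: enzyme fragment complementation signal reports receptor beta-arrestin coupling in cells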
Target sequence (P32249 whole entry, looked up, the tested form may be a part): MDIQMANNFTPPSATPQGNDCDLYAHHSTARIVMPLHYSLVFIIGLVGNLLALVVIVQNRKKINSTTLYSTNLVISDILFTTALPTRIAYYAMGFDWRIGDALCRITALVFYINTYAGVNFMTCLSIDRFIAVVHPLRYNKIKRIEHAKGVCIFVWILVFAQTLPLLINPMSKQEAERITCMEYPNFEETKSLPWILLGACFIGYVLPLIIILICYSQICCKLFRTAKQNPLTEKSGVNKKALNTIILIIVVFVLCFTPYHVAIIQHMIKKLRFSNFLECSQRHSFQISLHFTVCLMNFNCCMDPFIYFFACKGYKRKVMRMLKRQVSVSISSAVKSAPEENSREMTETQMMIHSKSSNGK
CCR6 antagonist: antagonists of human CCR6 receptor; CHO-K1 CCR6 PathHunter beta-arrestin, luminescence, CCL20-stimulated; AID 493098; P51684; 340,000 compounds, 0.49% hits; inhibition, % at 20 µM;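 active means compounds whose inhibition of the agonist-driven luminescence signal at 20 µM reaches about 50%, limit read from the data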;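 further: cells stimulated with CCL20 at 14 nM final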
APJ ag: agonists of human APJ apelin receptor; P35414; 330,000 compounds, 0.11% hits; AID 2520; CHO-K1 APJ PathHunter beta-arrestin, luminescence; 0% DMSO wells, 100% apelin; activation, % at 20 µM;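 active means activation more than six SD over the plate average, tested at 20 µM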
Target sequence (P35414 whole entry, looked up): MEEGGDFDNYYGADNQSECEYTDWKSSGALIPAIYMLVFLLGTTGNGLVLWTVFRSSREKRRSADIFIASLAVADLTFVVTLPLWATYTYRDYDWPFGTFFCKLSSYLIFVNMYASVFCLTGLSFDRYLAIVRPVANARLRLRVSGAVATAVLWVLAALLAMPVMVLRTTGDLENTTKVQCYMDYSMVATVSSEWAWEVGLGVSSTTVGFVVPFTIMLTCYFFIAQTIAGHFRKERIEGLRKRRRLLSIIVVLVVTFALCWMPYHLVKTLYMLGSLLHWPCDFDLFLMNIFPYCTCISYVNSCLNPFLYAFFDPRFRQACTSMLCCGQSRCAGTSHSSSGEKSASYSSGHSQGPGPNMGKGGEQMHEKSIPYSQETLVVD
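Test system – PathHunter CHO-K1 APJ (AGTRL-1) beta-arrestin reporter cells · Input – 1000 cells/well · Compound – single test compound dose, 20 µM final, 1% DMSO · Times – compound stimulation 90 min at 25 °C, detection 60 min · Technique – beta-gal luminescence · Read-out basis – APJ–arrestin association signal · Control set – negative DMSO alone, positive Apelin-13 at 10 nM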
CXCR6 inh: inhibitors of human CXCR6 receptor. O00574. CHO-K1 PathHunter CXCR6 beta-arrestin, luminescence. inhibition, % at 20 µM. 360,000 compounds, 0.36% hits. AID 602244; in the data active means inhibition above about 34%, passing the limit was not always enough;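 further: antagonist mode with CXCL16 agonist at 10 nM final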
APJ antagonist: blocks the human apelin receptor APJ | P35414 | CHO-K1 APJ beta-arrestin complementation, luminescence | inhibition, % at 20 µM | 330,000 compounds, 0.32% hits | AID 2521;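 active means inhibition above about 40% at 20 µM, limit read from the data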;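 further: cells challenged with 10 nM apelin-13 agonist together with compound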
TAG inh: reduces triacylglycerol accumulation in H9c2 cells | Nile Red lipid (TAG) fluorescence; cells loaded with 200 µM oleic acid | inhibition, % at 12.5 µM | 230,000 compounds, 0.66% hits;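 active means pattern-corrected inhibition of lipid staining of at least 50% with the nuclear-stain viability signal not falling by more than 50%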
EBI2 antag conf: confirmation of human EBI2 receptor antagonists; 2,400 compounds, 29% hits; shares compounds with EBI2 antag; EBI2 beta-arrestin luminescence, 7a,25-OHC antagonism; AID 651997; inhibition, % at 5 µM;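 active means inhibition of at least 50%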
EBI2 agonist: EBI2 agonism counter-screen. shares compounds with EBI2 antag. EBI2-expressing cells, agonist mode, luminescence, 60 min; 0% vehicle, 100% 7α,25-dihydroxycholesterol control. activation, % at 5 µM. 2,400 tested, under 10 active;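 active means activation of at least 50%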
bGal counter: beta-galactosidase inhibition counter-screen. shares compounds with EBI2 antag. purified beta-galactosidase, luminescent Galacton Star, 15 min. inhibition, % at 5 µM. 2,400 compounds, 1% hits;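 active means replicate-average signal at least 3 plate SD below neutral wells, shown as high inhibition, flagging enzyme-inhibiting false positives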;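 further: higher means stronger loss of beta-gal luminescence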
Large screens that a line does not name were inactive (follow-up assays come after a bar, where shown). Only some compounds are listed: those with a hit (about 1.9% of all), similar ones and a draw of the others.

CCCCOc1ccc(C(=O)N2CCN(c3ccc(N4CCOCC4)nn3)CC2)cc1	none
COc1cc(C2c3cc4c(cc3OC(NCCc3ccccc3)C2C)OCO4)cc(OC)c1OC (centres undefined)	none (no result: APJ ag, APJ antagonist)
Cc1ccc2nc(-c3ccccc3)cc(C(=O)N3CCN(S(=O)(=O)c4c(C)noc4C)CC3)c2c1	none
OCC[C@@H]1NCc2cc(CO)cc(-c3ccccc3)c21	none (no result: APJ ag, APJ antagonist)
O=C1c2cccc3cccc(c23)C(=O)N1CCN1CCN(CC(O)COc2ccc3ccccc3c2)CC1 (centres undefined)	EBI2 antag 49 | EBI2 antag conf inactive | EBI2 agonist inactive | bGal counter inactive
O=C(NCCCN1CCOCC1)c1ccc2c(c1)N(Cc1ccccc1F)C(=O)c1ccccc1S2=O (centres undefined)	none (no result: TAG inh)
Cc1ccc(CNC(=O)c2ccc(N3CCC4(CC3)CC(c3ccccc3)=NO4)c(NC(=O)c3cccc(C)c3)c2)cc1	none
O=C(Nc1ccccc1N1CCCCC1)C1CCN(C(=O)c2ccc(Cl)cc2)CC1	EBI2 antag 57.6 | EBI2 antag conf inactive | EBI2 agonist inactive | bGal counter inactive
COc1ccc(C2=CC(=O)C[C@H](c3ccc(Cl)cc3)C2)cc1	EBI2 antag 50 | EBI2 antag conf 59 | EBI2 agonist inactive | bGal counter inactive
COc1cc(SC)ccc1C(=O)N1CCN(S(=O)(=O)/C=C/c2ccccc2)CC1	EBI2 antag 65.0 | EBI2 antag conf inactive | EBI2 agonist inactive | bGal counter inactive
COc1ccc(N2CCN(C(=O)CCc3nnc4ccc(N5CCCC5)nn34)CC2)cc1	none (no result: TAG inh)
CCOc1ccc(NC(=S)N(CCOC)C2CCN(C(C)C)CC2)cc1	EBI2 antag 53.8 (no result: TAG inh) | EBI2 antag conf inactive | EBI2 agonist inactive | bGal counter inactive
Cc1cccc(NC(=O)COc2cccc3c2CCN(C)C3=O)c1C	none
CCN1CCN(c2ccc(S(=O)(=O)N3CCCCC3)cc2NC(=O)/C=C/c2ccc(F)cc2)CC1	none
CC[C@]12c3[nH]c4ccc(Cl)cc4c3CCN1C(=O)[C@@H](CC(=O)NCc1ccc(OC)c(OC)c1)C[C@@H]2C(=O)N1CCN(C(=O)C2CC2)CC1	none (no result: APJ ag, APJ antagonist)
COc1cc(OC)cc(C(=O)N2CCN(C(=O)c3ccc(-c4ccccc4)cc3)CC2)c1	EBI2 antag 89.0 | EBI2 antag conf 66.9 | EBI2 agonist inactive | bGal counter inactive
O=C(NCc1ccc(F)cc1)C1CCC(CNS(=O)(=O)c2ccccc2)CC1 (centres undefined)	none (no result: TAG inh)
COc1ccc([C@H]2CC(=O)C=C(c3ccc4ccccc4c3)C2)cc1OC	EBI2 antag 62 | EBI2 antag conf 51 | EBI2 agonist inactive | bGal counter inactive
O=C(CSc1ccc(Cl)cc1)Nc1ccccc1N1CCN(C(=O)c2ccc(Cl)cc2)CC1	EBI2 antag 42.6 (no result: TAG inh) | EBI2 antag conf inactive | EBI2 agonist inactive | bGal counter inactive
CC(/C=C1\SC(=S)N(NC(=O)c2ccncc2)C1=O)=C\c1ccccc1	none
COC(=O)CCCn1cc(CN2CC(N3CCN(CCN(C)C)CC3)CS2(=O)=O)nn1 (centres undefined)	none (no result: CCR6 antagonist, APJ ag, APJ antagonist, TAG inh)
O=C(c1cc2ccccc2o1)N1CCN(S(=O)(=O)c2ccccc2)CC1	EBI2 antag 74.6 | EBI2 antag conf inactive | EBI2 agonist inactive | bGal counter inactive
COc1cc(C(=O)NCCOc2ccc(Cl)cc2)ccc1OCc1c(C)noc1C	EBI2 antag 72 | EBI2 antag conf 56 | EBI2 agonist inactive | bGal counter inactive
COc1ccc(C2=NN(C(=O)CSc3nc(=O)n4cc(C)ccc4n3)C(c3ccc(C)cc3)C2)cc1 (centres undefined)	EBI2 antag 63 | EBI2 antag conf inactive | EBI2 agonist inactive | bGal counter inactive
COc1ccccc1C(=O)N1CCN(C(=O)c2oc3ccc(C)cc3c2C)CC1	EBI2 antag 64.5 | EBI2 antag conf inactive | EBI2 agonist inactive | bGal counter inactive
Cc1ccc(S(=O)(=O)NCC(=O)NCC(=O)N(C)Cc2ccc(Br)s2)cc1C	none (no result: CCR6 antagonist, APJ ag, APJ antagonist)
CC(=O)Nc1ccc(C=NNc2ccc(S(=O)(=O)Nc3ccccc3C(=O)O)cc2[N+](=O)[O-])cc1	none
OC[C@@H]1CN(Cc2ccncc2)C[C@H](n2cnc3c(NC4CC4)ncnc32)O1	none (no result: CCR6 antagonist, APJ ag, APJ antagonist)
c1ccc(COc2cccc(-c3cc4nc(NCCOc5ccccc5)ccn4n3)c2)cc1	none (no result: CCR6 antagonist, APJ ag, APJ antagonist)
O=C1[C@@H]2[C@@H]3C[C@@H]([C@H]4ON=C(c5ccc(Cl)cc5)[C@@H]34)[C@@H]2C(=O)N1C1CCCCC1	none
COC(=O)C1=C(C)N(Cc2ccccc2)C(=NCC(C)C)N[C@H]1c1ccccc1	none (no result: EBI2 antag, CXCR6 inh, TAG inh)
COC(=O)C1CCN(C(=O)/C=C/c2ccc(OC)cc2)CC1	EBI2 antag 87 | EBI2 antag conf 76 | EBI2 agonist inactive | bGal counter inactive
CC(Oc1ccc(F)cc1)C(=O)Nc1ccc2ccccc2c1 (centres undefined)	EBI2 antag 50 | EBI2 antag conf inactive | EBI2 agonist inactive | bGal counter inactive
O=[N+]([O-])c1ccc(-c2cnc(SC(c3ccccc3)c3ccccc3)[nH]2)cc1	EBI2 antag 49 (no result: TAG inh) | EBI2 antag conf inactive | EBI2 agonist inactive | bGal counter inactive
Cc1ccc(S(=O)(=O)N2CCN(C(=O)CCOc3ccccc3C)CC2)cc1C	EBI2 antag 48 | EBI2 antag conf inactive | EBI2 agonist inactive | bGal counter inactive
CCc1ccc(OCC(O)CN2CCC(CN3C(=O)c4cccc5cccc(c45)C3=O)CC2)cc1 (centres undefined)	EBI2 antag 60 (no result: TAG inh) | EBI2 antag conf inactive | EBI2 agonist inactive | bGal counter inactive
COC(=O)c1cnc(Nc2nc(CN)cs2)nc1C(F)(F)F	none (no result: CCR6 antagonist, APJ ag, APJ antagonist)
CCOC(=O)C1CCN(C(=O)c2cc3c(ccc4ccccc43)o2)CC1	EBI2 antag 77.7 (no result: TAG inh) | EBI2 antag conf 64.0 | EBI2 agonist inactive | bGal counter inactive
CC(C)(C)NC(=O)C1(C)CCC(=O)N1C1CC1 (centres undefined)	none (no result: CCR6 antagonist, APJ ag, APJ antagonist, TAG inh)
COc1ccc(CCNC(=O)COc2ccc(N(C)S(=O)(=O)c3ccc(Cl)cc3)cc2)cc1	EBI2 antag 63.0 (no result: APJ ag, APJ antagonist) | EBI2 antag conf inactive | EBI2 agonist inactive | bGal counter inactive
COc1ccccc1C(=O)NCCCNC(=O)c1cccnc1	none (no result: TAG inh)
CC(C)N(C)c1ncnc2c1ncn2[C@H]1CN(Cc2ccc(F)cc2)C[C@@H](CO)O1	EBI2 antag 68 (no result: CCR6 antagonist, APJ ag, APJ antagonist) | EBI2 antag conf 63 | EBI2 agonist inactive | bGal counter inactive
O=C(Nc1cccc(Cl)c1)N1CCN(C/C=C/c2ccccc2)CC1	EBI2 antag 55 | EBI2 antag conf inactive | EBI2 agonist inactive | bGal counter inactive
CCN(CC)S(=O)(=O)c1ccc(OC(C)C)c(NC(=O)C2=COCCO2)c1	none
CC(C)(C)CC(C)(C)c1ccc(O)c(Cc2ccc(Cl)cc2Cl)c1	EBI2 antag 75 (no result: APJ ag, APJ antagonist) | EBI2 antag conf inactive | EBI2 agonist inactive | bGal counter inactive
